# ChEMBL document CHEMBL4428081, “Selective AKR1C3 Inhibitors Potentiate Chemotherapeutic Activity in Multiple Acute Myeloid Leukemia (AML) Cell Lines” (ACS Med Chem Lett, 2016)
# The source made the active and inactive calls. No cut-off for these calls is given here.
# Experiments:
# COLO 205 = assay: Cytotoxicity against human COLO205 cells at 10 uM after 48 hrs by sulforhodamine B assay; assay type: functional, cell-based
# MOLT-4 = assay: Cytotoxicity against human MOLT4 cells at 10 uM after 48 hrs by sulforhodamine B assay; assay type: functional, cell-based
# OVCAR-3 = assay: Cytotoxicity against human OVCAR3 cells at 10 uM after 48 hrs by sulforhodamine B assay; assay type: functional, cell-based
# HCT-116 = assay: Cytotoxicity against human HCT116 cells at 10 uM after 48 hrs by sulforhodamine B assay; assay type: functional, cell-based
# K562 = assay: Cytotoxicity against human K562 cells at 10 uM after 48 hrs by sulforhodamine B assay; assay type: functional, cell-based
# SK-MEL-28 = assay: Cytotoxicity against human SK-MEL-28 cells at 10 uM after 48 hrs by sulforhodamine B assay; assay type: functional, cell-based
# OVCAR-4 = assay: Cytotoxicity against human OVCAR4 cells at 10 uM after 48 hrs by sulforhodamine B assay; assay type: functional, cell-based
# SW-620 = assay: Cytotoxicity against human SW620 cells at 10 uM after 48 hrs by sulforhodamine B assay; assay type: functional, cell-based
# Summary of the method: (§1)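 NCI 60 cancer cell line panel screen run at a single concentration of 10 μM.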
# NCI-H322M = assay: Cytotoxicity against human NCI-H322M cells at 10 uM after 48 hrs by sulforhodamine B assay; assay type: functional, cell-based
# OVCAR-5 = assay: Cytotoxicity against human OVCAR5 cells at 10 uM after 48 hrs by sulforhodamine B assay; assay type: functional, cell-based
# UACC-62 = assay: Cytotoxicity against human UACC62 cells at 10 uM after 48 hrs by sulforhodamine B assay; assay type: functional, cell-based; summary of the method: as §1
# MDA-MB-468 = assay: Cytotoxicity against human MDA-MB-468 cells at 10 uM after 48 hrs by sulforhodamine B assay; assay type: functional, cell-based
# SR = assay: Cytotoxicity against human SR cells at 10 uM after 48 hrs by sulforhodamine B assay; assay type: functional, cell-based; summary of the method: as §1
# MDA-MB-435 = assay: Cytotoxicity against human MDA-MB-435 cells at 10 uM after 48 hrs by sulforhodamine B assay; assay type: functional, cell-based
# M14 = assay: Cytotoxicity against human M14 cells at 10 uM after 48 hrs by sulforhodamine B assay; assay type: functional, cell-based
# MDA-MB-231 = assay: Cytotoxicity against human MDA-MB-231 cells at 10 uM after 48 hrs by sulforhodamine B assay; assay type: functional, cell-based
# RXF 393 = assay: Cytotoxicity against human RXF393 cells at 10 uM after 48 hrs by sulforhodamine B assay; assay type: functional, cell-based
# SNB-75 = assay: Cytotoxicity against human SNB75 cells at 10 uM after 48 hrs by sulforhodamine B assay; assay type: functional, cell-based; summary of the method: as §1
# DU-145 = assay: Cytotoxicity against human DU145 cells at 10 uM after 48 hrs by sulforhodamine B assay; assay type: functional, cell-based
# UO-31 = assay: Cytotoxicity against human UO31 cells at 10 uM after 48 hrs by sulforhodamine B assay; assay type: functional, cell-based; summary of the method: as §1
# [1] = molecular target: T1, Aldo-keto reductase family 1 member C3 (Homo sapiens) (UniProt P42330); assay: Inhibition of AKR1C3 in human HL60 cells assessed as potentiation of etoposide-induced cytotoxicity by measuring reduction in cell viability at 0.1 uM coincubated with etoposide at 1 uM after 72 hrs by MTS assay (reference value: 40%); assay type: cell-based
# T1 sequence (whole entry): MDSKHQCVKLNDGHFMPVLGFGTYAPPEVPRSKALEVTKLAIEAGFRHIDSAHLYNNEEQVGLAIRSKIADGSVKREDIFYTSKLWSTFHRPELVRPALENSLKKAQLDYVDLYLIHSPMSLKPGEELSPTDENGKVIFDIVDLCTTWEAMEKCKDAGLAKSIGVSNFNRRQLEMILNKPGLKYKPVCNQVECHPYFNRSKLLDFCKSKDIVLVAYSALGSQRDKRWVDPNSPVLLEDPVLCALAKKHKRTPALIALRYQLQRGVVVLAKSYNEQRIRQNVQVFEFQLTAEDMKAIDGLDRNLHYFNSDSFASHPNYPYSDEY
# Summary of the method: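 HL-60 or KG1a cells were coincubated with inhibitor and etoposide for 72 h, then cell viability was read. Values are mean ± SD (n = 6). Treatments were compared with control by two-tailed t test.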
# IGROV-1 = assay: Cytotoxicity against human IGROV1 cells at 10 uM after 48 hrs by sulforhodamine B assay; assay type: functional, cell-based
# NCI-H226 = assay: Cytotoxicity against human NCI-H226 cells at 10 uM after 48 hrs by sulforhodamine B assay; assay type: functional, cell-based
# SN12C = assay: Cytotoxicity against human SN12C cells at 10 uM after 48 hrs by sulforhodamine B assay; assay type: functional, cell-based
# MCF7 = assay: Cytotoxicity against human MCF7 cells at 10 uM after 48 hrs by sulforhodamine B assay; assay type: functional, cell-based
# HCT-15 = assay: Cytotoxicity against human HCT15 cells at 10 uM after 48 hrs by sulforhodamine B assay; assay type: functional, cell-based
# Hs-578T = assay: Cytotoxicity against human Hs 578T cells at 10 uM after 48 hrs by sulforhodamine B assay; assay type: functional, cell-based
# NCI/ADR-RES = assay: Cytotoxicity against human NCI-ADR-RES cells at 10 uM after 48 hrs by sulforhodamine B assay; assay type: functional, cell-based
# CCRF-CEM = assay: Cytotoxicity against human CCRF-CEM cells at 10 uM after 48 hrs by sulforhodamine B assay; assay type: functional, cell-based
# OVCAR-8 = assay: Cytotoxicity against human OVCAR8 cells at 10 uM after 48 hrs by sulforhodamine B assay; assay type: functional, cell-based
# SK-MEL-2 = assay: Cytotoxicity against human SK-MEL-2 cells at 10 uM after 48 hrs by sulforhodamine B assay; assay type: functional, cell-based
# ACHN = assay: Cytotoxicity against human ACHN cells at 10 uM after 48 hrs by sulforhodamine B assay; assay type: functional, cell-based
# NCI-H522 = assay: Cytotoxicity against human NCI-H522 cells at 10 uM after 48 hrs by sulforhodamine B assay; assay type: functional, cell-based
# LOX IMVI = assay: Cytotoxicity against human LOXIMVI cells at 10 uM after 48 hrs by sulforhodamine B assay; assay type: functional, cell-based
# PC-3 = assay: Cytotoxicity against human PC3 cells at 10 uM after 48 hrs by sulforhodamine B assay; assay type: functional, cell-based
# [2] = molecular target: T1, Aldo-keto reductase family 1 member C3 (Homo sapiens); assay: Inhibition of AKR1C3 in human HL60 cells assessed as potentiation of etoposide-induced cytotoxicity by measuring reduction in cell viability pre-treated with 0.1 to 1 uM compound for 24 hrs followed by 1 uM etoposide exposure for additional 72 hrs by MTS assay; assay type: cell-based
# HCC 2998 = assay: Cytotoxicity against human HCC2998 cells at 10 uM after 48 hrs by sulforhodamine B assay; assay type: functional, cell-based
# SF-268 = assay: Cytotoxicity against human SF268 cells at 10 uM after 48 hrs by sulforhodamine B assay; assay type: functional, cell-based
# SF-295 = assay: Cytotoxicity against human SF295 cells at 10 uM after 48 hrs by sulforhodamine B assay; assay type: functional, cell-based
# HOP-62 = assay: Cytotoxicity against human HOP62 cells at 10 uM after 48 hrs by sulforhodamine B assay; assay type: functional, cell-based
# NCI-H460 = assay: Cytotoxicity against human NCI-H460 cells at 10 uM after 48 hrs by sulforhodamine B assay; assay type: functional, cell-based
# SK-MEL-5 = assay: Cytotoxicity against human SK-MEL-5 cells at 10 uM after 48 hrs by sulforhodamine B assay; assay type: functional, cell-based
# CAKI-1 = assay: Cytotoxicity against human Caki1 cells at 10 uM after 48 hrs by sulforhodamine B assay; assay type: functional, cell-based
compound,measurement,setting,value
CC(C)=CCc1cc(/C=C/C(=O)O)ccc1OC(=O)CCc1ccccc1,Activity,COLO 205,inactive
same,Activity,MOLT-4,inactive
same,Activity,OVCAR-3,inactive
same,Activity,HCT-116,inactive
same,Activity,K562,inactive
same,Activity,SK-MEL-28,inactive
same,Activity,OVCAR-4,inactive
same,Activity,SW-620,inactive
same,Activity,NCI-H322M,inactive
same,Activity,OVCAR-5,inactive
same,Activity,UACC-62,inactive
same,Activity,MDA-MB-468,inactive
same,Activity,SR,inactive
same,Activity,MDA-MB-435,inactive
same,Activity,M14,inactive
same,Activity,MDA-MB-231,inactive
same,Activity,RXF 393,inactive
same,Activity,SNB-75,inactive
same,Activity,DU-145,inactive
same,Activity,UO-31,inactive
same,Activity,[1],70%
same,Activity,IGROV-1,inactive
same,Activity,NCI-H226,inactive
same,Activity,SN12C,inactive
same,Activity,MCF7,inactive
same,Activity,HCT-15,inactive
same,Activity,Hs-578T,inactive
same,Activity,NCI/ADR-RES,inactive
same,Activity,CCRF-CEM,inactive
same,Activity,OVCAR-8,inactive
same,Activity,SK-MEL-2,inactive
same,Activity,ACHN,inactive
same,Activity,NCI-H522,inactive
same,Activity,LOX IMVI,inactive
same,Activity,PC-3,inactive
same,Activity,[2],80 to 95%
same,Activity,HCC 2998,inactive
same,Activity,SF-268,inactive
same,Activity,SF-295,inactive
same,Activity,HOP-62,inactive
same,Activity,NCI-H460,inactive
same,Activity,SK-MEL-5,inactive
same,Activity,CAKI-1,inactive
